Test results taken from ChEMBL document CHEMBL4152391, “Bile Acid Oligomers and Their Combination with Antibiotics To Combat Bacterial Infections” (J Med Chem, 2018).
In brackets after ≈: the same amount, converted by molar mass. Activity calls are given as the source filed them. The calls are words filed in the database; no cut-off is given here.

Assays:
[1] = tested on: Staphylococcus aureus; test: Antibiofilm activity against Staphylococcus aureus ATCC 29213 at 128 ug/ml after 18 hrs by XTT-menadione assay relative to control; format: functional
Procedure, shortened: (§1)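 Biofilms grown 24 h at 37 °C from suspension at OD600 0.1 in tryptic soy broth with 1% glucose, washed twice with saline, exposed 18 h at 37 °C to twofold serial dilutions; growth and sterility controls. Read by XTT (0.5 mg/mL)–menadione (10 µM) in MHB, 1 h dark at 37 °C, absorbance 450 nm; MBIC50 and MBIC100 = 50% and 100% inhibition.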

[2] = tested on: Staphylococcus aureus; test: Antibacterial activity against Staphylococcus aureus ATCC 29213 at 30 ug after 18 hrs by agar disk-diffusion method; format: functional; details: ATCC 29213, 18 h, read-out: DIZ
Procedure, shortened: (§2)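 Agar disk diffusion per CLSI: compound loaded on sterile 6 mm paper disks, dried, placed on Mueller Hinton agar lawned with bacteria at McFarland 0.5; cefotaxime positive and DMSO solvent controls; 37 °C for 18 h; zone of inhibition diameter measured to nearest whole mm.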

[3] = tested on: Escherichia coli; test: Antibacterial activity against Escherichia coli ATCC 25922 at 5 to 100 ug after 18 hrs by agar disk-diffusion method; format: functional, organism-based; procedure, shortened: as §2
[4] = tested on: Pseudomonas aeruginosa; test: Antibacterial activity against Pseudomonas aeruginosa at 5 to 100 ug after 18 hrs by agar disk-diffusion method; format: functional, organism-based; procedure, shortened: as §2
[5] = tested on: Staphylococcus aureus; test: Antibacterial activity against Staphylococcus aureus ATCC 29213 after 18 hrs by broth microdilution method; format: functional, organism-based; details: ATCC 29213, 18 h
Procedure, shortened: (§3)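 Broth microdilution per CLSI for water-insoluble agents: twofold serial dilutions made in DMSO at 100x final, diluted in Mueller Hinton broth to 1% final DMSO; 5x10^5 cfu/mL bacteria exposed 18 h at 37 °C with positive, growth and sterility controls. MIC = lowest concentration giving complete growth inhibition (turbidity and XTT reduction); IC50 from OD600 dose-response inflection point.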

[6] = tested on: Candida albicans; test: Antifungal activity against Candida albicans ATCC 90028 at 30 ug after 24 hrs by agar disk-diffusion method; format: functional; details: ATCC 90028, 24 h, read-out: DIZ
Procedure, shortened: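 Candida disk diffusion on MHA with 2% glucose and 0.5 µg/mL methylene blue, following CLSI antifungal guidance; paper disks loaded with compound; incubated 37 °C for 24 h; zone of inhibition diameter read.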

[7] = tested on: Staphylococcus aureus; test: Antibacterial activity against Staphylococcus aureus ATCC 29213 assessed as disruption of cell membrane at 0.5 times MIC after 18 hrs by scanning electron microscopic method; format: functional, organism-based
Procedure, shortened: (§4)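 Bacterial suspension (5x10^5 cfu/mL) exposed to compound at 0.5x and 1x MIC for 18 h at 37 °C alongside untreated control; centrifuged 10,000 rpm 10 min, pellets washed twice in normal saline, then processed for scanning electron microscopy.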

[8] = tested on: Staphylococcus aureus; test: Antibacterial activity against Staphylococcus aureus ATCC 29213 assessed as bleb formation at 0.5 times MIC after 18 hrs by scanning electron microscopic method; format: functional, organism-based; procedure, shortened: as §4
[9] = tested on: Staphylococcus aureus; test: Antibacterial activity against Staphylococcus aureus ATCC 29213 assessed as shriveling at 0.5 times MIC after 18 hrs by scanning electron microscopic method; format: functional, organism-based; procedure, shortened: as §4
[10] = tested on: Staphylococcus aureus; test: Antibacterial activity against methicillin/ciprofloxacin/chloramphenicol-resistant Staphylococcus aureus ATCC 1704 clinical isolate at 5 to 100 ug after 18 hrs by agar disk-diffusion method; format: functional
Procedure, shortened: (§5)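 CLSI agar disk diffusion: 5 to 100 µg compound loaded on 6 mm sterile paper disks, dried, placed on Mueller Hinton agar lawned with McFarland 0.5 bacterial suspension; cefotaxime positive and DMSO solvent controls run alongside; 18 h at 37 °C, inhibition zone diameter read to nearest whole mm.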

[11] = tested on: Staphylococcus aureus; test: Antibacterial activity against methicillin/ciprofloxacin/chloramphenicol-resistant Staphylococcus aureus ATCC 1704 clinical isolate after 18 hrs by broth microdilution method; format: functional, organism-based; details: ATCC 1704, 18 h; procedure, shortened: as §3
[12] = tested on: Staphylococcus aureus; test: Antibacterial activity against methicillin/ciprofloxacin-resistant Staphylococcus aureus ATCC 2673 clinical isolate at 5 to 100 ug after 18 hrs by agar disk-diffusion method; format: functional; procedure, shortened: as §5
[13] = tested on: Staphylococcus aureus; test: Antibacterial activity against methicillin/ciprofloxacin-resistant Staphylococcus aureus ATCC 2673 clinical isolate after 18 hrs by broth microdilution method; format: functional, organism-based; details: ATCC 2673, 18 h; procedure, shortened: as §3
[14] = tested on: Staphylococcus aureus; test: Potentiation of cefotaxime-induced antibacterial activity against Staphylococcus aureus ATCC 29213 assessed as decrease in cefotaxime MIC at 2 ug/ml after 18 hrs by checkerboard microdilution method relative to control; format: functional
Procedure, shortened: (§6)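 Checkerboard microdilution: 5x10^5 cfu/mL bacteria exposed to twofold serial dilutions of compound and antibiotic, alone and combined (0.03–32 µg/mL), 18 h at 37 °C. ΣFIC: ≤0.5 synergy; >0.5–1 additive; >1–4 indifferent; >4 antagonism.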

[15] = tested on: Staphylococcus aureus; test: Potentiation of amikacin-induced antibacterial activity against Staphylococcus aureus ATCC 29213 assessed as decrease in […] at 2 ug/ml after 18 hrs by checkerboard microdilution method relative to control; format: functional; procedure, shortened: as §6
[16] = tested on: Staphylococcus aureus; test: Potentiation of ciprofloxacin-induced antibacterial activity against Staphylococcus aureus ATCC 29213 assessed as decrease in […] at 2 ug/ml after 18 hrs by checkerboard microdilution method relative to control; format: functional; procedure, shortened: as §6
[17] = tested on: Staphylococcus aureus; test: Potentiation of vancomycin-induced antibacterial activity against Staphylococcus aureus ATCC 29213 assessed as decrease in […] at 2 ug/ml after 18 hrs by checkerboard microdilution method relative to control; format: functional; procedure, shortened: as §6
[18] = tested on: Staphylococcus aureus; test: Potentiation of cefotaxime-induced antibacterial activity against Staphylococcus aureus ATCC 29213 assessed as FICI index at 2 ug/ml after 18 hrs by checkerboard microdilution method relative to control; format: functional; procedure, shortened: as §6
[19] = tested on: Staphylococcus aureus; test: Potentiation of amikacin-induced antibacterial activity against Staphylococcus aureus ATCC 29213 assessed as FICI index at 2 ug/ml after 18 hrs by checkerboard microdilution method relative to control; format: functional; procedure, shortened: as §6
[20] = tested on: Staphylococcus aureus; test: Potentiation of ciprofloxacin-induced antibacterial activity against Staphylococcus aureus ATCC 29213 assessed as FICI index at 2 ug/ml after 18 hrs by checkerboard microdilution method relative to control; format: functional; procedure, shortened: as §6
[21] = tested on: Staphylococcus aureus; test: Potentiation of vancomycin-induced antibacterial activity against Staphylococcus aureus ATCC 29213 assessed as FICI index at 2 ug/ml after 18 hrs by checkerboard microdilution method relative to control; format: functional; procedure, shortened: as §6
[22] = tested on: Staphylococcus aureus; test: Antibiofilm activity against Staphylococcus aureus ATCC 29213 after 18 hrs by XTT-menadione assay; format: functional; procedure, shortened: as §1
[23] = tested on: HEK293; test: Cytotoxicity against HEK293 cells assessed as decrease in cell viability at 1 to 200 uM after 24 hrs by Alamar Blue assay; format: cell-based; details: human, hek293, 24 h
Procedure, shortened: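 HEK293 cells in DMEM HG, 10% FBS, 1% pen-strep, 37 °C 5% CO2, passage under 30, used at 80% confluency; seeded 1×10^4/well, after 24 h washed and treated 24 h with 1–200 µM in complete medium; alamar blue (0.15 mg/mL) added for 4 h, absorbance 570 and 600 nm; viability relative to untreated cells as 100%.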

## O=C(O)c1cn(C2CC2)c2cc(N3CCNCC3)c(F)cc2c1=O [CIPROFLOXACIN]
[1]
  Activity: <50%

## CO/N=C(\C(=O)N[C@@H]1C(=O)N2C(C(=O)O)=C(COC(C)=O)CS[C@H]12)c1csc(N)n1 [CEFOTAXIME]
[1]
  Activity: <50%

## C[C@H](CCC(=O)NCCNCCNCCNC(=O)CC[C@@H](C)[C@H]1CC[C@H]2[C@@H]3[C@H](O)C[C@@H]4C[C@H](O)CC[C@]4(C)[C@H]3C[C@H](O)[C@]12C)[C@H]1CC[C@H]2[C@@H]3[C@H](O)C[C@@H]4C[C@H](O)CC[C@]4(C)[C@H]3C[C@H](O)[C@]12C
[2]
  zone of inhibition at 30 µg/disc: 11 mm
[3]
  Activity: inactive
[4]
  Activity: inactive
[5]
  IC50: 12.1 µg/mL (≈ 13 µM)
  MIC: 16 µg/mL (≈ 17.3 µM)

## NCC[C@H](O)C(=O)N[C@@H]1C[C@H](N)[C@@H](O[C@H]2O[C@H](CN)[C@@H](O)[C@H](O)[C@H]2O)[C@H](O)[C@H]1O[C@H]1O[C@H](CO)[C@@H](O)[C@H](N)[C@H]1O [AMIKACIN]
[1]
  Activity: <50%

## CN[C@H](CC(C)C)C(=O)N[C@H]1C(=O)N[C@@H](CC(N)=O)C(=O)N[C@H]2C(=O)N[C@H]3C(=O)N[C@H](C(=O)N[C@H](C(=O)O)c4cc(O)cc(O)c4-c4cc3ccc4O)[C@H](O)c3ccc(c(Cl)c3)Oc3cc2cc(c3O[C@@H]2O[C@H](CO)[C@@H](O)[C@H](O)[C@H]2O[C@H]2C[C@](C)(N)[C@H](O)[C@H](C)O2)Oc2ccc(cc2Cl)[C@H]1O [VANCOMYCIN]
[1]
  Activity: <50%

## C[C@H](CCC(=O)NCCNCCNC(=O)CC[C@@H](C)[C@H]1CC[C@H]2[C@@H]3[C@H](O)C[C@@H]4C[C@H](O)CC[C@]4(C)[C@H]3C[C@H](O)[C@]12C)[C@H]1CC[C@H]2[C@@H]3[C@H](O)C[C@@H]4C[C@H](O)CC[C@]4(C)[C@H]3C[C@H](O)[C@]12C
[2]
  zone of inhibition at 30 µg/disc: 14 mm
[3]
  Activity: inactive
[4]
  Activity: inactive
[6]
  zone of inhibition at 30 µg/disc: 10 mm
[5]
  IC50: 2.87 µg/mL (≈ 3.25 µM)
  MIC: 4 µg/mL (≈ 4.52 µM)
[7]
  Activity: Active
[8]
  Activity: Active
[9]
  Activity: Active
[10]
  diameter of the inhibition zone (DIZ): 13 mm
[11]
  IC50: 4.36 µg/mL (≈ 4.93 µM)
  MIC: 8 µg/mL (≈ 9.05 µM)
[12]
  diameter of the inhibition zone (DIZ): 13 mm
[13]
  IC50: 2.18 µg/mL (≈ 2.47 µM)
  MIC: 4 µg/mL (≈ 4.52 µM)
[14]
  fold change (FC): 33
[15]
  fold change (FC): 67
[16]
  fold change (FC): 17
[17]
  fold change (FC): 2
[18]
  fractional inhibitory concentration index (FICI): 0.53
[19]
  fractional inhibitory concentration index (FICI): 0.51
[20]
  fractional inhibitory concentration index (FICI): 0.56
[21]
  fractional inhibitory concentration index (FICI): 1
[22]
  MBIC100: 32 µg/mL
[23]
  Activity: Non-Toxic
